Compound activity as filed in PubChem BioAssay.
Rows were chosen to be rich in hits. Some 3.5% of all compounds tested hit in one or more screens of this group.
RGS4 inh = RGS4 inhibitors, primary screen, cell-based, HEK293 M3R inducible RGS4, calcium flux; Regulator of G-protein signaling 4 (Homo sapiens), P49798; Fluo-4 calcium flux; hits give high values; triggered by carbachol at its EC20; B-score at 10 µM; 0.45% of 310,000 active; AID 463165, 2010;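 active means B-score, a plate-corrected calcium signal, over three deviations above library mean, with baseline fluorescence within five deviations of library mean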;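 further: RGS4 expression induced by doxycycline in cells with stable M3 receptor; B-score is computed from the integrated fluorescence ratio over baseline after carbachol; higher B-score means a larger calcium signal and so more RGS4 inhibition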
Target sequence (P49798 whole entry, looked up): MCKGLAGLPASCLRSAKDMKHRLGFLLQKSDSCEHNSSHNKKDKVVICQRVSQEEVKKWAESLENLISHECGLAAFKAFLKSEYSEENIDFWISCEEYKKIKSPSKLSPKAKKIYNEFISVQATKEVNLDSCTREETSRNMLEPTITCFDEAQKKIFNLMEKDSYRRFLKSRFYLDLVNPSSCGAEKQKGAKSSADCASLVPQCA
MrgX1 antag = antagonists of human MrgX1 receptor, primary screen, HEK293 cells, Fluo-4 calcium flux. BAM8-22 antagonism; hits give low values. B-score at 10 µM. 1.3% of 310,000 active. AID 588676, 2011;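 active means calcium-response B-score plate-corrected more than 3 library SD below zero, starting fluorescence within 5 deviations, no agonist response on first addition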;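 further: peak minus trough fluorescence over baseline after final BAM8-22 challenge near maximal dose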
Target sequence (Q96LB2 whole entry, looked up): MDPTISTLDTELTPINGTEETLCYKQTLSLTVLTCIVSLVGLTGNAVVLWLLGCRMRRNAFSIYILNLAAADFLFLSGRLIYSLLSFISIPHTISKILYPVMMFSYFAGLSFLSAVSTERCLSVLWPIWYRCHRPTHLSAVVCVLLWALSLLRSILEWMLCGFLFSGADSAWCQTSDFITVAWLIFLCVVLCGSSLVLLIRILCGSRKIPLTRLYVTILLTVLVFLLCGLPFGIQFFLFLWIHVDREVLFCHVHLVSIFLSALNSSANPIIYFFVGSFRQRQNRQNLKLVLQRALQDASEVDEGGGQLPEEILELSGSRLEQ
MrgX1 allo act = positive allosteric modulators of MrgX1, primary screen, HEK293 cells, Fluo-4 calcium flux; B-score at 10 µM; 0.63% of 310,000 active; FDSS; hits give high values;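 active means plate-corrected calcium response at least 3 library SD above typical, normal starting fluorescence, not activating the receptor alone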;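 further: compound read alongside a low EC10 to EC30 dose of BAM8-22 agonist; peak minus trough fluorescence over baseline measured at the second addition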
RGS4 act = RGS4 potentiators or activators, primary screen, cell-based, HEK293 M3R inducible RGS4, calcium flux; carbachol calcium flux Fluo4; hits give low values; B-score at 10 µM; 0.92% of 310,000 active;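 active means B-score of the integrated calcium signal more than 4 SD below the library mean, with starting fluorescence not abnormally high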;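 further: negative B-score means reduced calcium response which marks RGS4 activation or potentiation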
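Detection: kinetic calcium fluorescence imaging with Fluo4-AM dye, 2 µM / Material: HEK293 cells with stable M3R and inducible RGS4 / Schedule: recording 10 s baseline at 1 Hz, 100 s post-agonist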
MrgX1 agonist = agonists of human MrgX1 receptor, primary screen, HEK293 cells, Fluo-4 calcium flux | Mas-related G-protein coupled receptor member X1 (Homo sapiens), Q96LB2 | Fluo-4 calcium fluorescence, agonist mode; hits give high values | B-score at 10 µM | 0.44% of 310,000 active | AID 588627, 2011;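 active means calcium response B-score plate-corrected fluorescence ratio at least 3 library SD, with starting fluorescence B-score inside 5 SD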
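Test system: HEK293 cells stably expressing human MrgX1 receptor; amount: 15,000 cells per well; doses: compound delivered in addition one of three; times: overnight plating before 1 h dye loading; detection: Fluo-4 NW calcium-flux fluorescence, kinetic read; read-out basis: B-scored fluorescence response ratio; controls: positive and negative controls per plate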
MrgX1 allo conf = MrgX1 positive allosteric modulators, duplicate retest, confirmation, HEK293 cells, Fluo-4 calcium flux | shares compounds with MrgX1 allo act | Fluo-4 calcium fluorescence, FDSS | activation (ratio percentage), % at 10 µM | 13% of 1,200 active;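 active means ratio at least 3 SD above the weak peptide control, stable starting fluorescence, no direct agonism earlier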;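 further: compound followed by low BAM8-22 agonist challenge near EC20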
HEK293 Ca flux = nonspecific calcium signal in parental HEK293, confirmation, counter-screen for MrgX1 antagonist project, parental HEK293 cells, Fluo-4 calcium flux; shares compounds with MrgX1 antag; Fluo-4 calcium fluorescence, FDSS; fluorescence ratio F(max-min)/F0 at 10 µM; 2% of 4,000 active;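 active means duplicate-averaged calcium fluorescence ratio at least three times the standard deviation of buffer wells, a nonspecific response in parental cells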
HEK293 Ca counter = calcium response in parental HEK293 cells, primary screen, counter-screen for MrgX1 allosteric activator project, cell-based, Fluo-4 calcium flux, duplicate; shares compounds with MrgX1 antag; AID 624114, 2012; Fluo-4 fluorescence ratio; hits give high values; fluorescence ratio F(max-min)/F0 at 10 µM; 0.4% of 4,000 active;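 active means calcium fluorescence ratio, averaged over duplicates, at least 3 SD of the buffer-well ratio, meaning a nonspecific response in receptor-free cells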;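 further: untransfected parental HEK293 lacking MrgX1 used as counterscreen for MrgX1 allosteric activators; fluorescence change taken during the second addition on a kinetic imager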
HEK293 Ca cntr2 = calcium response in parental HEK293 cells, primary screen, counter-screen for MrgX1 agonist project, cell-based, Fluo-4 calcium flux, duplicate, agonist mode; fluorescence ratio F(max-min)/F0 at 10 µM; AID 624115, 2012; 8.7% of 4,000 active; shares compounds with MrgX1 antag; Fluo-4 calcium fluorescence (FDSS); hits give high values;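 active means calcium fluorescence ratio at least three times the spread of buffer wells, meaning a non-specific response in parental cells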
The depositor's hits bear a star.

For CCN1CCN(C(=O)C2CCCN(S(=O)(=O)c3cccc4nsnc34)C2)CC1 (stereo unspecified) the results were RGS4 inh inactive, MrgX1 antag inactive, MrgX1 allo act inactive, RGS4 act inactive and MrgX1 agonist inactive.
`COc1cc(/C=C(/C#N)C(=O)NCc2ccccc2)cc(OC)c1OC` gave RGS4 inh inactive, MrgX1 antag inactive, MrgX1 allo act 35.5*, RGS4 act inactive, MrgX1 agonist inactive, MrgX1 allo conf inactive, HEK293 Ca flux inactive, HEK293 Ca counter inactive and HEK293 Ca cntr2 inactive.
`N#Cc1cccc(CN2CCC(=O)N([C@H](CO)Cc3ccccc3)CC2)c1` gave RGS4 inh inactive, MrgX1 antag inactive, MrgX1 allo act inactive, RGS4 act inactive and MrgX1 agonist inactive.
For c1csc(-c2ccc3ccccc3n2)c1 the results were RGS4 inh inactive, MrgX1 antag inactive, MrgX1 allo act inactive, RGS4 act inactive and MrgX1 agonist inactive.
`Cc1cccc2nc3ccccc3nc12` gave RGS4 inh inactive, MrgX1 antag inactive, MrgX1 allo act 9.32*, RGS4 act inactive, MrgX1 agonist inactive, MrgX1 allo conf inactive, HEK293 Ca flux inactive, HEK293 Ca counter inactive and HEK293 Ca cntr2 inactive.
For CC(/C=C/c1cccc([N+](=O)[O-])c1)=N\NC(=O)c1ccncc1 the results were RGS4 inh inactive, MrgX1 antag inactive, MrgX1 allo act inactive, RGS4 act inactive and MrgX1 agonist inactive.
CCOc1ccc(Br)cc1S(=O)(=O)Nc1cccc(S(=O)(=O)N(C)C)c1 was read as RGS4 inh inactive, MrgX1 antag inactive, MrgX1 allo act inactive, RGS4 act inactive and MrgX1 agonist inactive.
`CSCCC(=O)N(C)CC1CCCN(CCc2cccc(C(F)(F)F)c2)C1` (stereo unspecified) gave RGS4 inh inactive, MrgX1 antag inactive, MrgX1 allo act inactive, RGS4 act inactive and MrgX1 agonist inactive.
`CSCCC(NS(=O)(=O)c1ccc(Cl)cc1)C(=O)O` (stereo unspecified) gave RGS4 inh inactive, MrgX1 antag inactive, MrgX1 allo act 10.9*, RGS4 act inactive, MrgX1 agonist inactive, MrgX1 allo conf inactive, HEK293 Ca flux inactive, HEK293 Ca counter inactive and HEK293 Ca cntr2 inactive.
For Cc1ccc2c(c1)c(C1=c3ccccc3=NC1=O)c(O)n2C the results were RGS4 inh inactive, MrgX1 antag inactive, MrgX1 allo act inactive, RGS4 act inactive and MrgX1 agonist inactive.
Screening c1ccc(Cc2c[nH]c3ccccc23)cc1 returned RGS4 inh inactive, MrgX1 antag inactive, MrgX1 allo act 6.64*, RGS4 act inactive, MrgX1 agonist inactive, MrgX1 allo conf inactive, HEK293 Ca flux inactive, HEK293 Ca counter inactive and HEK293 Ca cntr2 inactive.
`Cn1c(N)c(C(=O)COC(=O)COc2ccccc2C#N)c(=O)n(C)c1=O` gave RGS4 inh inactive, MrgX1 antag inactive, MrgX1 allo act inactive, RGS4 act inactive and MrgX1 agonist inactive.
`Cc1cc(Cl)ccc1OCC(=O)N/N=C1\CC2C=CCC12` (stereo unspecified) gave RGS4 inh inactive, MrgX1 antag inactive, MrgX1 allo act inactive, RGS4 act inactive and MrgX1 agonist inactive.
O=C(Nc1ccccc1F)Nc1ccc([N+](=O)[O-])cc1Cl was read as RGS4 inh inactive, MrgX1 antag inactive, MrgX1 allo act inactive, RGS4 act inactive and MrgX1 agonist inactive.
Cc1c2ccccc2nc2ccccc12 was read as RGS4 inh inactive, MrgX1 antag inactive, MrgX1 allo act inactive, RGS4 act inactive and MrgX1 agonist inactive.
Screening Clc1ccc(CSc2cc3c(nn2)-c2ccccc2CC3)cc1 returned RGS4 inh inactive, MrgX1 antag inactive, MrgX1 allo act 7.95*, RGS4 act inactive, MrgX1 agonist inactive, MrgX1 allo conf inactive, HEK293 Ca flux inactive, HEK293 Ca counter 47.9* and HEK293 Ca cntr2 inactive.
COc1ccc(-c2[nH]ncc2-c2ccc3c(c2)OCCO3)c(O)c1 was read as MrgX1 antag inactive, MrgX1 allo act 7.96*, MrgX1 agonist inactive, MrgX1 allo conf inactive, HEK293 Ca flux inactive, HEK293 Ca counter inactive and HEK293 Ca cntr2 inactive.
`COc1cccc(C(=O)COc2cccc(NC(=O)c3ccco3)c2)c1` gave RGS4 inh inactive, MrgX1 antag inactive, MrgX1 allo act 6.6*, RGS4 act inactive, MrgX1 agonist inactive, MrgX1 allo conf inactive, HEK293 Ca flux inactive, HEK293 Ca counter inactive and HEK293 Ca cntr2 inactive.
`CC(C)c1nc2cc(C(=O)N3CCN(c4cnccn4)CC3)ccc2o1` gave RGS4 inh inactive, MrgX1 antag inactive, MrgX1 allo act inactive, RGS4 act inactive and MrgX1 agonist inactive.
`CCN(c1cccc(C)c1)S(=O)(=O)c1ccc(-n2cccn2)cc1` gave RGS4 inh inactive, MrgX1 antag inactive, MrgX1 allo act 6.99*, RGS4 act inactive, MrgX1 agonist inactive, MrgX1 allo conf inactive, HEK293 Ca flux inactive, HEK293 Ca counter inactive and HEK293 Ca cntr2 inactive.
For CN(C)C(=O)c1cn(-c2ccccc2)nc1-c1cc2ccccc2o1 the results were RGS4 inh inactive, MrgX1 antag inactive, MrgX1 allo act 8.05*, RGS4 act inactive, MrgX1 agonist inactive, MrgX1 allo conf inactive, HEK293 Ca flux inactive, HEK293 Ca counter inactive and HEK293 Ca cntr2 inactive.
